Measured values from ChEMBL document CHEMBL4359830, “Discovery and structure-activity relationship of novel diphenylthiazole derivatives as BTK inhibitor with potent activity against B cell lymphoma cell lines” (Eur J Med Chem, 2019).
pIC50: −log10 of the molar value.

How the values were obtained:
Raji [1] = experiment: Antiproliferative activity against human Raji cells at 40 uM measured after 72 hrs by CCK-8 assay relative to control; format: functional; conditions: Homo sapiens, Raji, 72 h
How it was run: (§1)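 Ramos or Raji cells in RPMI-1640 with 10% FBS and 1% penicillin-streptomycin at 37 °C, 5% CO2. Seeded at 2000–3000 cells/well one day before compound addition. Exposure 72 h, then CCK-8 with absorbance at 450 nm. […] Single-point inhibition at 40 µM reported as mean ± standard deviation.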

Ramos [2] = experiment: Antiproliferative activity against human Ramos cells at 40 uM measured after 72 hrs by CCK-8 assay relative to control; format: functional; conditions: Homo sapiens, Ramos, 72 h; how it was run: as §1
[3] = molecular target: Tyrosine-protein kinase BTK (Homo sapiens, UniProt Q06187); experiment: Inhibition of human recombinant full length N-terminal His tagged BTK expressed in baculovirus infected Sf9 cells using poly (Glu,Tyr) 4:1 as substrate measured after 60 mins in presence of ATP by ADP-Glo kinase assay
Sequence of Tyrosine-protein kinase BTK (Q06187 whole entry): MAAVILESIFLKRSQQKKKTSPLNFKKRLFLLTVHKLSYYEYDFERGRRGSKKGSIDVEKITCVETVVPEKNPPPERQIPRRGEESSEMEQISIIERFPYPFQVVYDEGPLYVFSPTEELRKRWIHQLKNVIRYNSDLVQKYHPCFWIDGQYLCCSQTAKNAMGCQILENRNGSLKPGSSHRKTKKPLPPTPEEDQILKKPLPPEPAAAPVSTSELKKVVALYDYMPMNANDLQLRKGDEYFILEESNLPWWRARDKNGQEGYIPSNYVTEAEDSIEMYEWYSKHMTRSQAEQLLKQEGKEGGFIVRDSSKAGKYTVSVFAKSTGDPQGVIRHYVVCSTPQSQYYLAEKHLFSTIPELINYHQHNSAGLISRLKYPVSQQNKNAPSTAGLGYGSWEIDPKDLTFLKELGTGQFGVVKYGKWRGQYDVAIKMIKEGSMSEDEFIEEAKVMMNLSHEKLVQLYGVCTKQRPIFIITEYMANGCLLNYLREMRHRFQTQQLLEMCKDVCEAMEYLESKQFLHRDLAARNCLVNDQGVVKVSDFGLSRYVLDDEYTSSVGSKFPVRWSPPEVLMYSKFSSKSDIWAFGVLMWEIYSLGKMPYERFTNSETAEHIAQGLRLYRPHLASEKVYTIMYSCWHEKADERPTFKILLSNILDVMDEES

Raji [4] = experiment: Antiproliferative activity against human Raji cells measured after 72 hrs by CCK-8 assay; format: functional, cell-based; how it was run: as §1
Ramos [5] = experiment: Antiproliferative activity against human Ramos cells measured after 72 hrs by CCK-8 assay; format: functional, cell-based; how it was run: as §1
Ramos [6] = experiment: Potency index, ratio of ibrutinib IC50 to compound IC50 for antiproliferative activity against human Ramos cells; format: functional

Compound	pIC50 [3]	pIC50 (Raji [4])	pIC50 (Ramos [5])	inhibition at 40 µM (Raji [1])	inhibition at 40 µM (Ramos [2])	Ratio IC50 (Ramos [6])
CCOC(=O)c1sc(-c2cccc(NC(=O)c3ccc(F)cc3)c2)nc1Nc1ccc(C(=O)N2CCOCC2)cc1	–	–	–	37.3%	31.1%	–
CCOC(=O)c1sc(-c2cccc(NC(=O)c3ccc(Cl)cc3)c2)nc1Nc1ccc(N2CCN(C)CC2)cc1	–	–	–	24.3%	46.9%	–
CCOC(=O)c1sc(-c2cccc(NC(=O)[C@H]3CC[C@H](C)CC3)c2)nc1Nc1ccc(N2CCN(C)CC2)cc1	–	–	–	26.1%	19.9%	–
CCOC(=O)c1sc(-c2cccc(NC(=O)c3ccc(F)c(Cl)c3)c2)nc1Nc1ccc(N2CCN(C)CC2)cc1	–	–	4.53	20.7%	72.5%	–
CCOC(=O)c1sc(-c2cccc(NC(=O)c3ccc(C(C)(C)C)cc3)c2)nc1Nc1ccc(N2CCN(C)CC2)cc1	–	–	–	4.22%	21.2%	–
CCOC(=O)c1sc(-c2cccc(NC(=O)c3ccc(F)cc3)c2)nc1Nc1ccc(N2CCOCC2)cc1	–	–	–	25.8%	3.96%	–
CCOC(=O)c1sc(-c2cccc(NC(=O)c3ccc(C#N)cc3)c2)nc1Nc1ccc(N2CCN(C)CC2)cc1	5.29	4.85	5.37	79.1%	97.5%	–
CCOC(=O)c1sc(-c2cccc(NC(=O)c3cccc(F)c3)c2)nc1Nc1ccc(N2CCN(C)CC2)cc1	4.72	4.67	4.89	82.8%	85.2%	–
CN1CCN(c2ccc(Nc3nc(-c4cccc(NC(=O)c5ccccc5F)c4)sc3C(N)=O)cc2)CC1	5.57	5.49	5.87	97.3%	95.5%	10
CCOC(=O)c1sc(-c2cccc(NC(=O)c3ccc(C(C)(C)C)cc3)c2)nc1Nc1ccc(C(=O)N2CCOCC2)cc1	–	–	4.60	13.2%	82.6%	–
CN1CCN(c2ccc(Nc3nc(-c4cccc(NC(=O)c5ccc(Cl)cc5)c4)sc3C(N)=O)cc2)CC1	6.21	5.24	5.87	92.6%	99%	10
CCOC(=O)c1sc(-c2cccc(NC(=O)c3ccc(C(C)(C)C)cc3)c2)nc1Nc1ccc(N2CCOCC2)cc1	–	–	–	6.21%	14%	–
CN1CCN(c2ccc(Nc3nc(-c4cccc(NC(=O)c5ccccc5)c4)sc3C(=O)O)cc2)CC1	–	–	–	11.9%	26.3%	–
CCOC(=O)c1sc(-c2cccc(NC(=O)c3ccc(N(C)C)cc3)c2)nc1Nc1ccc(N2CCOCC2)cc1	5.38	–	–	7.96%	12.3%	–
CCOC(=O)c1sc(-c2cccc(NC(=O)c3ccc(C(F)(F)F)cc3)c2)nc1Nc1ccc(C(=O)N2CCOCC2)cc1	–	–	–	6.06%	49.9%	–
CCOC(=O)c1sc(-c2cccc(NC(=O)c3ccc(C(F)(F)F)cn3)c2)nc1Nc1ccc(N2CCN(C)CC2)cc1	–	–	–	20.8%	19%	–
CCOC(=O)c1sc(-c2cccc(NC(=O)c3ccc(C(F)(F)F)cc3)c2)nc1Nc1ccc(N2CCN(C)CC2)cc1	–	–	–	33%	18.4%	–
CN1CCN(c2ccc(Nc3nc(-c4cccc(NC(=O)c5cccc(F)c5)c4)sc3C(N)=O)cc2)CC1	–	–	–	2.78%	16.2%	–
CCOC(=O)c1sc(-c2cccc(NC(=O)c3ccc(F)cc3)c2)nc1Nc1ccc(N2CCN(C)CC2)cc1	–	–	–	16.8%	3.53%	–
CN1CCN(c2ccc(Nc3nc(-c4cccc(NC(=O)c5ccccc5F)c4)sc3C(=O)O)cc2)CC1	4.66	4.86	5.20	86.8%	93.3%	–
NC(=O)c1sc(-c2cccc(NC(=O)c3ccc(F)cc3)c2)nc1Nc1ccc(C(=O)N2CCOCC2)cc1	6.13	4.45	4.89	82.5%	91.5%	–
CC(C)NC(=O)c1sc(-c2cccc(NC(=O)c3ccc(C(C)(C)C)cc3)c2)nc1Nc1ccc(N2CCOCC2)cc1	4.20	–	–	6.39%	27.9%	–
CN1CCN(c2ccc(Nc3nc(-c4cccc(NC(=O)c5ccc(Cl)cc5)c4)sc3C(=O)O)cc2)CC1	6.87	5.15	4.63	90.9%	71.6%	–
CC(C)(C)c1ccc(C(=O)Nc2cccc(-c3nc(Nc4ccc(C(=O)N5CCOCC5)cc4)c(C(N)=O)s3)c2)cc1	6.48	–	4.55	33.4%	85.2%	–

Now from value to compound, other results behind:

pIC50 [3]	pIC50 (Raji [4])	pIC50 (Ramos [5])	Compound	inhibition at 40 µM (Raji [1])	inhibition at 40 µM (Ramos [2])	Ratio IC50 (Ramos [6])
7.14	4.43	4.71	CN1CCN(c2ccc(Nc3nc(-c4cccc(NC(=O)c5ccco5)c4)sc3C(N)=O)cc2)CC1	84.3%	96.7%	–
5.17	–	–	NC(=O)c1sc(-c2cccc(NC(=O)c3ccc(C(F)(F)F)cc3)c2)nc1Nc1ccc(N2CCOCC2)cc1	7.48%	25.2%	–
5.68	5.03	5.70	CCOC(=O)c1sc(-c2cccc(NC(=O)c3ccccc3F)c2)nc1Nc1ccc(N2CCN(C)CC2)cc1	89.8%	96.3%	–
6.20	4.61	4.70	CN1CCN(c2ccc(Nc3nc(-c4cccc(NC(=O)c5ccc(C(F)(F)F)cn5)c4)sc3C(N)=O)cc2)CC1	84.6%	96.6%	–
6.59	–	–	NC(=O)c1sc(-c2cccc(NC(=O)c3ccc(F)cc3)c2)nc1Nc1ccc(N2CCOCC2)cc1	9.92%	3.53%	–
4.43	–	4.61	CCOC(=O)c1sc(-c2cccc(NC(=O)c3ccccc3)c2)nc1Nc1ccc(N2CCN(C)CC2)cc1	42%	77.1%	–
5.27	5.24	5.36	CC(C)(C)c1ccc(C(=O)Nc2cccc(-c3nc(Nc4ccc(N5CCOCC5)cc4)c(C(=O)O)s3)c2)cc1	93.8%	94.3%	–
6.69	5.49	5.80	CN1CCN(c2ccc(Nc3nc(-c4cccc(NC(=O)c5ccc(C(F)(F)F)cc5)c4)sc3C(N)=O)cc2)CC1	91.8%	97.8%	–
4.42	–	4.53	O=C(Nc1cccc(-c2nc(Nc3ccc(N4CCOCC4)cc3)c(C(=O)O)s2)c1)c1ccc(C(F)(F)F)cc1	18.8%	77.4%	–
6.21	4.12	4.53	NC(=O)c1sc(-c2cccc(NC(=O)c3ccc(C(F)(F)F)cc3)c2)nc1Nc1ccc(C(=O)N2CCOCC2)cc1	43.8%	83.8%	–
6.06	5.55	5.85	CN1CCN(c2ccc(Nc3nc(-c4cccc(NC(=O)c5ccc(F)cc5)c4)sc3C(N)=O)cc2)CC1	95.3%	95.9%	10
5.65	–	–	CC(C)(C)c1ccc(C(=O)Nc2cccc(-c3nc(Nc4ccc(N5CCOCC5)cc4)c(C(N)=O)s3)c2)cc1	4.42%	5.57%	–
6.98	–	–	CN1CCN(c2ccc(Nc3nc(-c4cccc(NC(=O)[C@H]5CC[C@H](C)CC5)c4)sc3C(N)=O)cc2)CC1	22.4%	55%	–
5.07	5.05	4.47	CNC(=O)c1sc(-c2cccc(NC(=O)c3ccc(C(C)(C)C)cc3)c2)nc1Nc1ccc(N2CCOCC2)cc1	94%	65.8%	–
4.68	–	4.61	CN(C)c1ccc(C(=O)Nc2cccc(-c3nc(Nc4ccc(N5CCOCC5)cc4)c(C(=O)O)s3)c2)cc1	24.4%	74.4%	–
6.79	4.82	–	CCOC(=O)c1sc(-c2cccc(NC(=O)c3ccco3)c2)nc1Nc1ccc(N2CCN(C)CC2)cc1	87.6%	50.2%	–
–	5.06	5.25	CN1CCN(c2ccc(Nc3nc(-c4cccc(NC(=O)c5ccc(F)c(Cl)c5)c4)sc3C(=O)O)cc2)CC1	87.9%	98.6%	–
5.28	–	5.07	CN1CCN(c2ccc(Nc3nc(-c4cccc(NC(=O)c5ccc(C(C)(C)C)cc5)c4)sc3C(N)=O)cc2)CC1	12.1%	80.1%	–
6.80	5.20	5.75	CN1CCN(c2ccc(Nc3nc(-c4cccc(NC(=O)c5ccccc5)c4)sc3C(N)=O)cc2)CC1	91.3%	98.1%	–
5.62	–	–	CCOC(=O)c1sc(-c2cccc(NC(=O)c3ccc(C(F)(F)F)cc3)c2)nc1Nc1ccc(N2CCOCC2)cc1	5.44%	21.8%	–
4.56	4.45	4.85	CN1CCN(c2ccc(Nc3nc(-c4cccc(NC(=O)c5cccc(F)c5)c4)sc3C(=O)O)cc2)CC1	76.3%	82.7%	–
